Results reported in ChEMBL document CHEMBL4715736, “Identification of anticancer agents based on the thieno[2,3-b]pyridine and 1H-pyrazole molecular scaffolds” (2016).

Legend:
Format in all cases: functional
MDA-MB-468 = test: Growth inhibition of human MDA-MB-468 cells assessed as cell growth at 10 uM incubated for 48 hrs by sulforhodamine B assay relative to control; conditions: read-out: Activity
How it was run: (§1)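 Submitted to the NCI Developmental Therapeutics Program for the NCI60 human tumour cell line panel. First screen at a single 10 µM concentration. Read-out is growth relative to untreated control cells set at 100%.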

U-251 = test: Growth inhibition of human U-251 cells assessed as cell growth at 10 uM incubated for 48 hrs by sulforhodamine B assay relative to control; conditions: read-out: Activity
How it was run: (§2)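 Run by the NCI Developmental Therapeutics Program as part of its 60-line human tumour panel. Each compound tested at a single 10 µM dose. Growth expressed as % relative to untreated control cells (100%).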

NCI-H322M = test: Growth inhibition of human NCI-H322M cells assessed as cell growth at 10 uM incubated for 48 hrs by sulforhodamine B assay relative to control; conditions: read-out: Activity; how it was run: as §1
BT-549 = test: Growth inhibition of human BT-549 cells assessed as cell growth at 10 uM incubated for 48 hrs by sulforhodamine B assay relative to control; conditions: read-out: Activity
How it was run: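 NCI Developmental Therapeutics Program NCI60 human tumour cell line panel, one-dose primary screen with every compound at 10 µM. Growth is expressed as % of untreated control cells (100%).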

NCI/ADR-RES = test: Growth inhibition of human NCI/ADR-RES cells assessed as cell growth at 10 uM incubated for 48 hrs by sulforhodamine B assay relative to control; conditions: read-out: Activity; how it was run: as §1
LOX IMVI = test: Growth inhibition of human LOX IMVI cells assessed as cell growth at 10 uM incubated for 48 hrs by sulforhodamine B assay relative to control; conditions: read-out: Activity; how it was run: as §1
MCF7 = test: Growth inhibition of human MCF7 cells assessed as cell growth at 10 uM incubated for 48 hrs by sulforhodamine B assay relative to control; conditions: read-out: Activity; how it was run: as §1
M14 = test: Growth inhibition of human M14 cells assessed as cell growth at 0.01 uM incubated for 48 hrs by sulforhodamine B assay relative to control; conditions: read-out: Activity
RPMI-8226 = test: Growth inhibition of human RPMI-8226 cells assessed as cell growth at 10 uM incubated for 48 hrs by sulforhodamine B assay relative to control; conditions: read-out: Activity; how it was run: as §2
HCT-15 = test: Growth inhibition of human HCT-15 cells incubated for 48 hrs by sulforhodamine B assay
How it was run: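 NCI60 panel at the NCI Developmental Therapeutics Program. Only compounds active in the 10 µM screen went to dose-response testing. GI50, the concentration giving 50% of maximal inhibition of proliferation, and TGI, the concentration giving total growth inhibition, were derived from the dose-response curves.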

SK-MEL-2 = test: Growth inhibition of human SK-MEL-2 cells assessed as cell growth at 10 uM incubated for 48 hrs by sulforhodamine B assay relative to control; conditions: read-out: Activity; how it was run: as §2
HCC 2998 = test: Growth inhibition of human HCC 2998 cells assessed as cell growth at 10 uM incubated for 48 hrs by sulforhodamine B assay relative to control; conditions: read-out: Activity
How it was run: (§3)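 NCI Developmental Therapeutics Program NCI60 panel. Compounds that were active in the 10 µM one-dose screen went on to dose–response testing. Growth at each concentration is expressed relative to untreated control (100%). GI50 (concentration giving 50% of maximal inhibition of proliferation) and TGI (concentration giving total growth inhibition) were derived from the curves.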

SN12C = test: Growth inhibition of human SN12C cells assessed as cell growth at 10 uM incubated for 48 hrs by sulforhodamine B assay relative to control; conditions: read-out: Activity; how it was run: as §2
TK-10 = test: Growth inhibition of human TK-10 cells assessed as cell growth at 10 uM incubated for 48 hrs by sulforhodamine B assay relative to control; conditions: read-out: Activity; how it was run: as §2
CAKI-1 = test: Growth inhibition of human CAKI-1 cells assessed as cell growth at 10 uM incubated for 48 hrs by sulforhodamine B assay relative to control; conditions: read-out: Activity; how it was run: as §3
NCI-H460 = test: Growth inhibition of human NCI-H460 cells assessed as cell growth at 0.1 uM incubated for 48 hrs by sulforhodamine B assay relative to control; conditions: read-out: Activity
SR = test: Growth inhibition of human SR cells assessed as cell growth at 10 uM incubated for 48 hrs by sulforhodamine B assay relative to control; conditions: read-out: Activity; how it was run: as §2
HT-29 = test: Growth inhibition of human HT-29 cells assessed as cell growth at 10 uM incubated for 48 hrs by sulforhodamine B assay relative to control; conditions: read-out: Activity; how it was run: as §1
COLO 205 = test: Growth inhibition of human COLO 205 cells assessed as cell growth at 1 uM incubated for 48 hrs by sulforhodamine B assay relative to control; conditions: read-out: Activity; how it was run: as §3
OVCAR-8 = test: Growth inhibition of human OVCAR-8 cells assessed as cell growth at 10 uM incubated for 48 hrs by sulforhodamine B assay relative to control; conditions: read-out: Activity; how it was run: as §2
A498 = test: Growth inhibition of human A498 cells assessed as cell growth at 10 uM incubated for 48 hrs by sulforhodamine B assay relative to control; conditions: read-out: Activity; how it was run: as §3
SNB-19 = test: Growth inhibition of human SNB-19 cells assessed as cell growth at 100 uM incubated for 48 hrs by sulforhodamine B assay relative to control; conditions: read-out: Activity
SK-MEL-28 = test: Growth inhibition of human SK-MEL-28 cells assessed as cell growth at 10 uM incubated for 48 hrs by sulforhodamine B assay relative to control; conditions: read-out: Activity; how it was run: as §2
NCI-H522 = test: Growth inhibition of human NCI-H522 cells assessed as cell growth at 10 uM incubated for 48 hrs by sulforhodamine B assay relative to control; conditions: read-out: Activity; how it was run: as §1
KM12 = test: Growth inhibition of human KM12 cells assessed as cell growth at 10 uM incubated for 48 hrs by sulforhodamine B assay relative to control; conditions: read-out: Activity; how it was run: as §1
CCRF-CEM = test: Growth inhibition of human CCRF-CEM cells assessed as cell growth at 10 uM incubated for 48 hrs by sulforhodamine B assay relative to control; conditions: read-out: Activity; how it was run: as §3
HOP-92 = test: Growth inhibition of human HOP-92 cells assessed as cell growth at 10 uM incubated for 48 hrs by sulforhodamine B assay relative to control; conditions: read-out: Activity; how it was run: as §1
T47D = test: Growth inhibition of human T47D cells assessed as cell growth at 10 uM incubated for 48 hrs by sulforhodamine B assay relative to control; conditions: read-out: Activity; how it was run: as §2
SK-OV-3 = test: Growth inhibition of human SK-OV-3 cells assessed as cell growth at 10 uM incubated for 48 hrs by sulforhodamine B assay relative to control; conditions: read-out: Activity; how it was run: as §2
UACC-62 [1] = test: Growth inhibition of human UACC-62 cells assessed as cell growth at 10 uM incubated for 48 hrs by sulforhodamine B assay relative to control; conditions: read-out: Activity; how it was run: as §2
NCI-H23 = test: Growth inhibition of human NCI-H23 cells assessed as cell growth at 10 uM incubated for 48 hrs by sulforhodamine B assay relative to control; conditions: read-out: Activity; how it was run: as §1
UACC-62 [2] = test: Growth inhibition of human UACC-62 cells incubated for 48 hrs by sulforhodamine B assay
How it was run: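 NCI DTP 60-line human tumour panel. Dose-response curves were run only for ligands active in the initial 10 µM screen. GI50 (concentration giving 50% of maximal inhibition of proliferation) and TGI (concentration giving total growth inhibition) were derived from these curves.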

SMILES | growth at 10 µM (MDA-MB-468) | growth at 10 µM (U-251) | growth at 10 µM (NCI-H322M) | growth at 10 µM (BT-549) | growth at 10 µM (NCI/ADR-RES) | growth at 10 µM (LOX IMVI) | growth at 10 µM (MCF7) | growth at 10 µM (RPMI-8226) | growth at 10 µM (SK-MEL-2) | growth at 10 µM (HCC 2998) | growth at 10 µM (SN12C) | growth at 10 µM (TK-10) | growth at 10 µM (CAKI-1) | growth at 10 µM (OVCAR-8) | growth at 10 µM (A498) | growth at 10 µM (SK-MEL-28) | growth at 10 µM (KM12) | growth at 10 µM (CCRF-CEM) | growth at 10 µM (HOP-92) | growth at 10 µM (T47D) | also measured
Cc1ccc(NC(=O)c2sc3nc4c(cc3c2N)C(=O)CCC4)cc1C | 4% | 10% | 35% | 63% | 9% | 39.2% | 10.7% | -2% | 31% | 10% | 35% | 56% | 35.7% | 31% | -16% | 37.3% | 19.5% | -6% | 50% | 24.1% | growth at 0.01 µM (M14): 96%; GI50 (HCT-15): 0.486 µM; LC50 (HCT-15): > 100 µM; TGI (HCT-15): > 100 µM; growth at 0.1 µM (NCI-H460): 102%; growth at 10 µM (SR): 11%; growth at 10 µM (HT-29): 1%; growth at 1 µM (COLO 205): -13%; growth at 100 µM (SNB-19): 29%; growth at 10 µM (NCI-H522): -9.22%; growth at 10 µM (SK-OV-3): 4.9%
O=S(=O)(c1ccccc1)n1ccc(-c2ccc3c(c2)CCO3)n1 | 42.4% | 73.6% | 91.4% | 96% | 76% | 85.2% | 83.2% | 62.5% | 86.5% | 90.8% | 67.9% | 76.2% | 75.3% | 84% | 71.2% | 86.2% | 91.9% | 76.7% | 41.8% | 68.8% | growth at 10 µM (UACC-62 [1]): 73.1%; growth at 10 µM (NCI-H23): 78.4%; growth at 10 µM (SR): 73.3%; growth at 10 µM (HT-29): 92.8%; growth at 10 µM (NCI-H522): 61.7%; growth at 10 µM (SK-OV-3): 104%
CCc1cccc(C)c1NC(=O)c1sc2nc3c(cc2c1N)C(=O)CCC3 | 9% | 2.81% | 32% | – | -3% | 36% | 13% | -20% | – | 10.2% | 30% | – | 38% | 20% | -13% | 39% | 14% | 1% | 30% | 24.4% | growth at 10 µM (UACC-62 [1]): 29%; growth at 10 µM (NCI-H23): 32%; growth at 0.01 µM (M14): 96%; GI50 (UACC-62 [2]): 0.556 µM; LC50 (UACC-62 [2]): > 100 µM; TGI (UACC-62 [2]): > 100 µM; GI50 (HCT-15): 0.471 µM; LC50 (HCT-15): > 100 µM; TGI (HCT-15): > 100 µM; growth at 0.1 µM (NCI-H460): 100%; growth at 10 µM (SR): 2.24%; growth at 1 µM (COLO 205): -19%; growth at 100 µM (SNB-19): 34%
Cc1cccc(NC(=O)c2sc3nc4c(cc3c2N)C(=O)CCC4)c1 | – | 6% | 37.2% | 32% | 5% | 24% | 16% | 22% | 13% | 25% | 35% | 57% | 26% | 37% | -12.2% | 34% | 13% | 24% | 35% | 29% | growth at 10 µM (UACC-62 [1]): 14%; growth at 10 µM (NCI-H23): 28%; growth at 0.01 µM (M14): 93%; GI50 (UACC-62 [2]): 0.333 µM; LC50 (UACC-62 [2]): > 100 µM; TGI (UACC-62 [2]): ≥ 100 µM; GI50 (HCT-15): 0.27 µM; LC50 (HCT-15): > 100 µM; TGI (HCT-15): > 100 µM; growth at 0.1 µM (NCI-H460): 83%; growth at 10 µM (HT-29): -1%; growth at 1 µM (COLO 205): -17%; growth at 100 µM (SNB-19): -74%; growth at 10 µM (NCI-H522): -22%; growth at 10 µM (SK-OV-3): 3%
Cc1ccc(S(=O)(=O)n2ccc(-c3ccc(OCCCF)cc3)n2)cc1 | 44.4% | 85% | 93.7% | 99.9% | 77.1% | 92.5% | 78.3% | 72.8% | 87.2% | 93.9% | 80.2% | 62.8% | 63.8% | 87.7% | 77% | 85% | 95% | 75.6% | 71.8% | 72.9% | growth at 10 µM (UACC-62 [1]): 63.9%; growth at 10 µM (NCI-H23): 78.7%; growth at 10 µM (SR): 67.4%; growth at 10 µM (HT-29): 86.4%; growth at 10 µM (NCI-H522): 69.5%; growth at 10 µM (SK-OV-3): 107%
CCc1ccccc1NC(=O)c1sc2nc3c(cc2c1N)C(=O)CCC3 | 14% | 13% | 46.3% | 48% | 5% | 42.6% | 8.32% | -1% | 19.9% | 20% | 40% | 54.7% | 29.9% | 24.3% | -9.7% | 43.7% | 21% | 4% | 54% | 22% | growth at 0.01 µM (M14): 90%; GI50 (HCT-15): 0.349 µM; LC50 (HCT-15): > 100 µM; TGI (HCT-15): > 100 µM; growth at 0.1 µM (NCI-H460): 98%; growth at 10 µM (SR): 9.38%; growth at 10 µM (HT-29): 6%; growth at 1 µM (COLO 205): -34%; growth at 100 µM (SNB-19): 11%; growth at 10 µM (NCI-H522): -11.6%; growth at 10 µM (SK-OV-3): 30%
